Measured values from different studies.
BRWD1 BD2: Bromodomain and WD repeat-containing protein 1, BD2 (BRWD1, Homo sapiens, UniProt Q9NSI6)
CREBBP bromodomain: CREB-binding protein, bromodomain (CREBBP, Homo sapiens, UniProt Q92793)
PTGS2: Prostaglandin G/H synthase 2 (PTGS2, Homo sapiens, UniProt P35354)
DYRK1B: Dual specificity tyrosine-phosphorylation-regulated kinase 1B (DYRK1B, Homo sapiens, UniProt Q9Y463)
BRDT BD2: Bromodomain testis-specific protein, BD2 (BRDT, Homo sapiens, UniProt Q58F21)
DYRK3: Dual specificity tyrosine-phosphorylation-regulated kinase 3 (DYRK3, Homo sapiens, UniProt O43781)

Compound | target | test | system | conditions | endpoint | result
Cc1cc2c(cc1N1C(=O)c3cccc4c(Cl)ccc(c34)C1=O)n(C)c(=O)n2C | BRWD1 BD2 | thermal stability, DSF | – | 10 µM | ΔTm | -1.4 °C
Cn1cc(C(=O)Nc2cccc(C(=O)O)c2)ccc1=O | CREBBP bromodomain | thermal stability, DSF | – | 100 µM | ΔTm | 1.9 °C
O=C(NCCCNc1nc(Nc2cccc(CN3CCOCC3)c2)ncc1C1CC1)C1CCC1 | Inhibitor of nuclear factor kappa-B kinase subunit epsilon (IKBKE, Homo sapiens, UniProt Q14164) | enzyme activity, inhibitor, radiometric | – | 1 µM | remaining activity | 4%
O=c1cc(-c2ccc(O)cc2)oc2cc(O)cc(O)c12 | PTGS2 | enzyme activity, inhibitor | – | 0.12 µg/mL | inhibition | 3.07%
O=C(O)c1ccc2c(c1)nc(NCCc1cccc(F)c1)c1ccncc12 | DYRK1B | enzyme activity, inhibitor, radiometric | – | 1 µM | remaining activity | 106%
CCOc1ccc2cc(-c3nn(CC4CCN(C)CC4)c4ncnc(N)c34)ccc2c1 | Calmodulin-domain protein kinase 1 (CDPK1, Toxoplasma gondii, UniProt Q9BJF5) | thermal stability, DSF | – | 20 µM | ΔTm | 12.3 °C
NS(=O)(=O)c1ccc(Nc2nc(-c3ccc(F)cc3)c3ccccc3n2)cc1 | BRDT BD2 | binding, competition with immobilised ligand | – | 1 µM | remaining binding | 4%
O=C(O)c1ccc2c(c1)nc(NCCc1cccc(Cl)c1)c1ccncc12 | DYRK3 | enzyme activity, inhibitor, radiometric | – | 1 µM | remaining activity | 5%
C[S+]([O-])c1ccc(-c2nc(-c3ccncc3)c(-c3ccc(F)cc3)[nH]2)cc1 (stereo not shown) | Transcription intermediary factor 1-beta (TRIM28, Homo sapiens, UniProt Q13263) | thermal stability, DSF | – | 10 µM | ΔTm | 1.43 °C
N#Cc1cccc(Nc2nc3cc(C(=O)O)ccc3c3cnccc23)c1 | DYRK3 | enzyme activity, inhibitor, radiometric | – | 1 µM | remaining activity | 0%
O=C(O)c1ccc(O)cc1 | PTGS2 | enzyme activity, inhibitor | – | 1.95 µg/mL | inhibition | 41.7%
O=C(O)c1ccc2c(c1)nc(Nc1ccc(Cl)cc1)c1ncncc12 | DYRK3 | enzyme activity, inhibitor, radiometric | – | 1 µM | remaining activity | 9%
C=C[C@@]1(C)C=C2CC[C@@H]3[C@](C)(CCC[C@@]3(C)C(=O)O)[C@H]2CC1 | PTGS2 | enzyme activity, inhibitor | – | 0.24 µg/mL | inhibition | 0%
NS(=O)(=O)c1ccc(CNc2nc(Nc3cccc(NC(=O)N4CCCC4)c3)ncc2Br)cc1 | NUAK family SNF1-like kinase 1 (NUAK1, Homo sapiens, UniProt O60285) | enzyme activity, inhibitor, radiometric | – | 1 µM | remaining activity | 11%
O=C(O)c1ccc2c(c1)nc(NCCc1ccccc1)c1ncncc12 | DYRK3 | enzyme activity, inhibitor, radiometric | – | 1 µM | remaining activity | 25%
COc1ccc(-c2cc(=O)c3c(O)cc(O[C@@H]4O[C@H](CO)[C@@H](O)[C@H](O)[C@H]4O)cc3o2)cc1O | PTGS2 | enzyme activity, inhibitor | – | 0.98 µg/mL | inhibition | 72.2%
Cc1cc2c(NC(=O)c3cccc(C(=O)O)c3)cccc2nn1 | CREBBP bromodomain | thermal stability, DSF | – | 100 µM | ΔTm | 4 °C
O=C(O)c1ccc2c(c1)nc(Nc1ccc3ccccc3c1)c1ccncc12 | DYRK1B | enzyme activity, inhibitor, radiometric | – | 1 µM | remaining activity | 84%
CCN1CCN(Cc2ccc(NC(=O)c3ccc(C)c(Oc4ccnc5[nH]ccc45)c3)cc2C(F)(F)F)CC1 | Microtubule-associated serine/threonine-protein kinase 3 (MAST3, Homo sapiens, UniProt O60307) | target engagement in cells, inhibitor, chemoproteomics | Huh-7 | 1 µM | inhibition | -11.3%
CN(C)C1CCN(CC#Cc2nn(C3CCCC3)c3nc(NCc4ccccc4)ncc23)C1 (stereo not shown) | Serine/threonine-protein kinase PAK 1 (PAK1, Homo sapiens, UniProt Q13153) | enzyme activity, inhibitor, FRET | – | 0.1 µM | inhibition | 2%
COc1cccc(Nc2nc3cc(C(=O)O)ccc3c3cnccc23)c1 | DYRK3 | enzyme activity, inhibitor, radiometric | – | 1 µM | remaining activity | 2%
COC(=O)c1ccc(O)cc1 | PTGS2 | enzyme activity, inhibitor | – | 0.49 µg/mL | inhibition | 0%
O=C(O)c1ccc2c(c1)nc(Nc1ccccc1)c1ccncc12 | DYRK3 | enzyme activity, inhibitor, radiometric | – | 1 µM | remaining activity | 7%
CC(CCC(=O)NCC(=O)O)C1CCC2C3CCC4CC(O)CCC4(C)C3CC(O)C12C (stereo not shown) | Serine hydroxymethyltransferase, mitochondrial (SHMT2, Homo sapiens, UniProt P34897) | thermal stability | – | 50 µM | ΔTm | 12.3 °C
Cc1cnc(Nc2ccc(OCCN3CCCC3)cc2)nc1Nc1cccc(S(=O)(=O)NC(C)(C)C)c1 | BRDT BD2 | thermal stability, DSF | – | 10 µM | ΔTm | 2.69 °C
Cc1ccc(NC(=O)c2ccc(C)c(C(F)(F)F)c2)cc1C#Cc1nn(C2CCC(O)CC2)c2ncnc(N)c12 (stereo not shown) | Rho-associated protein kinase 2 (Rock2, Rattus norvegicus, UniProt Q62868) | cell-free assay | – | 10 µM | remaining signal | 85%
Oc1ccc(-c2nc(-c3ccncc3)c(-c3ccc(F)cc3)[nH]2)cc1 | BRWD1 BD2 | thermal stability, DSF | – | 10 µM | ΔTm | -0.73 °C
Nc1ncnc2occ(-c3ccc(NC(=O)Nc4cc(C(F)(F)F)ccc4F)cc3)c12 | Mitogen-activated protein kinase kinase kinase 15 (MAP3K15, Homo sapiens, UniProt Q6ZN16) | cell-free assay, inhibitor | – | 20 µM | remaining signal | 39%
